In ChEMBL document CHEMBL3627661, “Synthesis and biological evaluation of di-aryl urea derivatives as c-Kit inhibitors” (Bioorg Med Chem, 2015):
Values belong to the compound of their own block, whether it stands above or below them.

Legend:
[1] = target: Epidermal growth factor receptor (Homo sapiens, UniProt P00533); assay: Inhibition of human EGFR after 1 hr using [gamma-32P]ATP
[2] = target: Hepatocyte growth factor receptor (Homo sapiens, UniProt P08581); assay: Inhibition of c-MET (unknown origin) by radiometric protein kinase assay
[3] = target: Mast/stem cell growth factor receptor Kit (Homo sapiens, UniProt P10721); assay: Inhibition of c-Kit (unknown origin) by radiometric protein kinase assay
[4] = target: Proto-oncogene tyrosine-protein kinase Src (Homo sapiens, UniProt P12931); assay: Inhibition of Src (unknown origin) by radiometric protein kinase assay
Proto-oncogene tyrosine-protein kinase Src, sequence (P12931 2-536 limits assumed): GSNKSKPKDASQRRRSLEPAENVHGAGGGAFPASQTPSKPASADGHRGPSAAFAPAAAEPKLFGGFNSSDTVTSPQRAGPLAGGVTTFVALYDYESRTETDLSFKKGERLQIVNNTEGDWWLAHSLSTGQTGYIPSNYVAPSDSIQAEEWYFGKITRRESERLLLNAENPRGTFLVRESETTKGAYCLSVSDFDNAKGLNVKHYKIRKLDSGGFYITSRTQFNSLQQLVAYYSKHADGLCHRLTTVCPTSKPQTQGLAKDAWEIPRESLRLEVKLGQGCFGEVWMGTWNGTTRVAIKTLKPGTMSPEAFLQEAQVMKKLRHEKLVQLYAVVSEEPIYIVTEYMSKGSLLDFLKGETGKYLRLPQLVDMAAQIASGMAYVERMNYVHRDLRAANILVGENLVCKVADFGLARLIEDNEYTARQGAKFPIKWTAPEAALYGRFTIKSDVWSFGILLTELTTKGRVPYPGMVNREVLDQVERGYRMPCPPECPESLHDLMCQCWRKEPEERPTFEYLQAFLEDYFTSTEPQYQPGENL

[5] = target: Platelet-derived growth factor receptor beta (Homo sapiens, UniProt P09619); assay: Inhibition of PDGFR-beta (unknown origin) by radiometric protein kinase assay
[6] = target: RAF proto-oncogene serine/threonine-protein kinase (Homo sapiens, UniProt P04049); assay: Inhibition of Raf (unknown origin) by radiometric protein kinase assay
RAF proto-oncogene serine/threonine-protein kinase, sequence (P04049 whole entry): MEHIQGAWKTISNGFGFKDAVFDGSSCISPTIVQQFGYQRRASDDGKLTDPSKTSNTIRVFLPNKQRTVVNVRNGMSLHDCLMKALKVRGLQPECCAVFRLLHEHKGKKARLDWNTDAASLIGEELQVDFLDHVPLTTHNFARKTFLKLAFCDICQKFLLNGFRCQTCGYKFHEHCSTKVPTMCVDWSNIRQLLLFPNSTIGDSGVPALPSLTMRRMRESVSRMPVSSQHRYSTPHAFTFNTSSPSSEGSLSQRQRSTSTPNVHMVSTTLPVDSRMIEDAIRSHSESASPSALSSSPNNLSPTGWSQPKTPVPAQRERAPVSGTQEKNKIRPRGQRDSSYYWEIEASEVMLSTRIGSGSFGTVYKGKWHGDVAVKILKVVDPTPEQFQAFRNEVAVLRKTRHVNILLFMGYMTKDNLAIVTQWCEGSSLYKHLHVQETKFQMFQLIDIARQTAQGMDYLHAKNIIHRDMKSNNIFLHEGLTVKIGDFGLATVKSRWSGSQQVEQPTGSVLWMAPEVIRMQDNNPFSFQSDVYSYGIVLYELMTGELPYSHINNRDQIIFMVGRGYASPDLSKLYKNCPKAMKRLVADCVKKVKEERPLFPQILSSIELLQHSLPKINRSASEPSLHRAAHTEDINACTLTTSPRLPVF

[7] = target: Vascular endothelial growth factor receptor 3 (Homo sapiens, UniProt P35916); assay: Inhibition of VEGFR3 (unknown origin) by radiometric protein kinase assay
Vascular endothelial growth factor receptor 3, sequence (P35916 whole entry): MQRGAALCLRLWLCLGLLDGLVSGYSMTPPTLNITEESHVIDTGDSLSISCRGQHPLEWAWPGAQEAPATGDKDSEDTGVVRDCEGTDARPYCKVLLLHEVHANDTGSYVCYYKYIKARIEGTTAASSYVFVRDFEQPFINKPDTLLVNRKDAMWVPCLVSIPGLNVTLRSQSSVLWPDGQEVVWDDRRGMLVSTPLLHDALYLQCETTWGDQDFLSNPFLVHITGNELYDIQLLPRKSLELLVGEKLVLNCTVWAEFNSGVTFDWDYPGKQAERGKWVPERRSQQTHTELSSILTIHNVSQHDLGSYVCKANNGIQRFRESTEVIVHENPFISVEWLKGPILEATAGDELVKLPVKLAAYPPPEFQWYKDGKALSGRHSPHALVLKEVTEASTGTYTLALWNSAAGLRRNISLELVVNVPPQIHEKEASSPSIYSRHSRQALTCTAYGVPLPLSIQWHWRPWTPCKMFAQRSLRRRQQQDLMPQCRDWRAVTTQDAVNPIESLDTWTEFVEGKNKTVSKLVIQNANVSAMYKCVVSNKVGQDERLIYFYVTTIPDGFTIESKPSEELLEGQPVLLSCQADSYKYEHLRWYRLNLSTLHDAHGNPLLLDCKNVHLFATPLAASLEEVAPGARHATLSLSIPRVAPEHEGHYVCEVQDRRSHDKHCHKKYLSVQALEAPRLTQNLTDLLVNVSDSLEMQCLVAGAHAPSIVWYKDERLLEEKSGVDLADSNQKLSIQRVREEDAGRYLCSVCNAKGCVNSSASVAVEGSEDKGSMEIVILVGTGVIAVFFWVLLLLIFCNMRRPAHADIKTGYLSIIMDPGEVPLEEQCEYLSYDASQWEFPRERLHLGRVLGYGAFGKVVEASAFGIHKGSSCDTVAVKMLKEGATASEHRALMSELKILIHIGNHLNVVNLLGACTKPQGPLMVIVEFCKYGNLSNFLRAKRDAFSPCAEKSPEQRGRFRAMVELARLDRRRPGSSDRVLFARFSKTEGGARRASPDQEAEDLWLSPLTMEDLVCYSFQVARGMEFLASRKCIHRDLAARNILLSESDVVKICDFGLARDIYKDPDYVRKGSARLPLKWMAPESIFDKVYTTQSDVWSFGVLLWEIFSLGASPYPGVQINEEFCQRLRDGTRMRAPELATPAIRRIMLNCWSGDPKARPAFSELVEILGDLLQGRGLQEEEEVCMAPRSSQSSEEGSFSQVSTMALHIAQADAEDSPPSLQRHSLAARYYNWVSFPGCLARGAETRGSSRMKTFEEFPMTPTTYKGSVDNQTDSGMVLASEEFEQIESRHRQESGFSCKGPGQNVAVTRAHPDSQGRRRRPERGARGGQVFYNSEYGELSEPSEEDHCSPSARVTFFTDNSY

[8] = target: Vascular endothelial growth factor receptor 1 (Homo sapiens, UniProt P17948); assay: Inhibition of VEGFR1 (unknown origin) by radiometric protein kinase assay
Vascular endothelial growth factor receptor 1, sequence (P17948 whole entry): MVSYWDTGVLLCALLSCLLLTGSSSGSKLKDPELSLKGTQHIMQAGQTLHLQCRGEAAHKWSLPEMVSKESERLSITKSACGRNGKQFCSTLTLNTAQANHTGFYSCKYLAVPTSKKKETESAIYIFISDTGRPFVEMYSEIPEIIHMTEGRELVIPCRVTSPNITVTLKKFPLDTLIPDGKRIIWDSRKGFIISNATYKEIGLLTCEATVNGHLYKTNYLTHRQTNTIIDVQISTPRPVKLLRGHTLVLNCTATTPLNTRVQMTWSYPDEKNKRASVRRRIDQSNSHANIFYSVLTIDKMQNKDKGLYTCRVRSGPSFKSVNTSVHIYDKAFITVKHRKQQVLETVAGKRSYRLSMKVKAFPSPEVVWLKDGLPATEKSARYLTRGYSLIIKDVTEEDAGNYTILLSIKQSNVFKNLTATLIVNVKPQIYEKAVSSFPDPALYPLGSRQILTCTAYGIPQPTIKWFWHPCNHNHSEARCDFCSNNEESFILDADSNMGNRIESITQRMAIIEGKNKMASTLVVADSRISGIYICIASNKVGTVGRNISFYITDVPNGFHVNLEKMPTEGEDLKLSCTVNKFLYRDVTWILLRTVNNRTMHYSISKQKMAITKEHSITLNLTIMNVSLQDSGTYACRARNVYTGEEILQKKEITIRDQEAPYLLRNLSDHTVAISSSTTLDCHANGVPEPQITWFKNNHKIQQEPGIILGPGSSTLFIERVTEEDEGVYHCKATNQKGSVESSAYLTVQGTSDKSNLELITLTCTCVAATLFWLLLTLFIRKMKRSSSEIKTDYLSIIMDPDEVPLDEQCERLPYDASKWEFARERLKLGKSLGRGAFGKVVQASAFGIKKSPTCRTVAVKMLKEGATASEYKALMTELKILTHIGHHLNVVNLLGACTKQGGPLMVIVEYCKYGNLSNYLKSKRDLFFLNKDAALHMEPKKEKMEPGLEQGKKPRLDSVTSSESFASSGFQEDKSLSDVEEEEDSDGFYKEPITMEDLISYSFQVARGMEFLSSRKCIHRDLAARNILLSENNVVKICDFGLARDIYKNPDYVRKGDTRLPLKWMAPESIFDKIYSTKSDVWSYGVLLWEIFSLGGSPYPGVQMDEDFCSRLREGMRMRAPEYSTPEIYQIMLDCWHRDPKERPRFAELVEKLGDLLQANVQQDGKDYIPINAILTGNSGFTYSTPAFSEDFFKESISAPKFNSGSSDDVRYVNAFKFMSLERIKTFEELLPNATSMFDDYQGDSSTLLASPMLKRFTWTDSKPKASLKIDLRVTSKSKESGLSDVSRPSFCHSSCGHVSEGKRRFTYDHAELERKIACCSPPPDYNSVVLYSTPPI

[9] = target: Vascular endothelial growth factor receptor 2 (Homo sapiens, UniProt P35968); assay: Inhibition of human recombinant VEGFR-2 after 1 hr using [gamma-32P]ATP
Procedure, shortened: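 Recombinant human VEGFR-2 (10 ng) was incubated for 1 h at 28 °C with varying compound concentrations. Kinase buffer: Tris 50 mM pH 7.5, BSA, MnCl2 1.5 mM, MgCl2 10 mM, DTT 2.5 mM, Na3VO4, β-glycerophosphate 5 mM. Substrate was poly(Glu4/Tyr), with ATP plus [γ-32P]ATP; final DMSO was 0.1%. The reaction was stopped with 100% TCA, wells were washed with 10% TCA, and each well was counted for 1 min.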

Epidermal growth factor receptor, sequence (P00533 whole entry): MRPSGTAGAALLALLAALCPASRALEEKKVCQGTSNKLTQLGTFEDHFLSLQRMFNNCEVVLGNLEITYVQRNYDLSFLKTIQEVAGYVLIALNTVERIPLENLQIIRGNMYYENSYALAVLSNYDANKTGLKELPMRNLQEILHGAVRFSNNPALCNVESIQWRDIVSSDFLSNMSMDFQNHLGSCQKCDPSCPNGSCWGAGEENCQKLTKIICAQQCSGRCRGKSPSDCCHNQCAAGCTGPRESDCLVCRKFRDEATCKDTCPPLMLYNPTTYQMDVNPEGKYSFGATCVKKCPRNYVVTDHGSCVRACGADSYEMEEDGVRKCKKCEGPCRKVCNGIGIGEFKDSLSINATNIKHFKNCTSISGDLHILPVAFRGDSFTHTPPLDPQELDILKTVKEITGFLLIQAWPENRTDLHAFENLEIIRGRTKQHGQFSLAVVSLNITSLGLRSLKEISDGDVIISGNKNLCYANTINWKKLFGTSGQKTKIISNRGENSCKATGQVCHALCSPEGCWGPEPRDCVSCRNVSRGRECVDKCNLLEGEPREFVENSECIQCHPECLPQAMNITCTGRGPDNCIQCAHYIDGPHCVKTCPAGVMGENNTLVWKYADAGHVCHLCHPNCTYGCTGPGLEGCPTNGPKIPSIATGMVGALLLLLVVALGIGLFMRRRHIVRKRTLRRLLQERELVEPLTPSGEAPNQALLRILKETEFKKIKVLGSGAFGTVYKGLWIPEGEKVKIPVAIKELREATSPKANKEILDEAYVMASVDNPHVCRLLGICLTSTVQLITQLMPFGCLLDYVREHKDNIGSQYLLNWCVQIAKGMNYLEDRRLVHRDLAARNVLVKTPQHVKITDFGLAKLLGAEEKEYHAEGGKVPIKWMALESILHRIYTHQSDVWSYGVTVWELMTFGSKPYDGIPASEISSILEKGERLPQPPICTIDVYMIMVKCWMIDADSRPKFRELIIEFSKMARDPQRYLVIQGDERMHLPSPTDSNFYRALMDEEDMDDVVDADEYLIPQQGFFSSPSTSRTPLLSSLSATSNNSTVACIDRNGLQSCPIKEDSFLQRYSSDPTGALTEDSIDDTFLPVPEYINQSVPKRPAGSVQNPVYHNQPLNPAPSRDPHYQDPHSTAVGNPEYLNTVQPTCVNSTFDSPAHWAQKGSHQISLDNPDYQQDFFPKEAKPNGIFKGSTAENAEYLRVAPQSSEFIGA

SMILES: Fc1ccc(Nc2ncnc3ccccc23)cc1Cl
- IC50 [1]: 30 nM

SMILES: COc1cc2ncnc(Oc3ccc(NC(=O)Nc4cccc(Br)c4)cc3)c2cc1OC
- IC50 [2]: 2310 nM
- IC50 [3]: 16 nM
- IC50 [4]: 5470 nM
- IC50 [5]: 5 nM
- IC50 [6]: 930 nM
- IC50 [7]: 9 nM
- IC50 [8]: 46 nM

SMILES: Fc1ccc(Nc2ncnc3sccc23)cc1Cl
- IC50 [1]: 2980 nM

SMILES: CCOC(=O)Nc1ccc(Nc2ncnc3ccccc23)cc1C
- IC50 [1]: > 10000 nM

SMILES: COc1cc2ncnc(Nc3ccc(NC(=O)Nc4cccc(Br)c4)cc3)c2cc1OC
- IC50 [3]: 3 nM
- IC50 [9]: 12 nM
- IC50 [1]: 7710 nM

SMILES: O=C(Nc1ccc(Nc2ncnc3ccccc23)cc1)Nc1cccc(Br)c1
- IC50 [2]: > 10000 nM
- IC50 [3]: 1 nM
- IC50 [4]: > 10000 nM
- IC50 [5]: 850 nM
- IC50 [6]: > 10000 nM
- IC50 [7]: 47 nM
- IC50 [8]: 5750 nM
- IC50 [9]: 91 nM
- IC50 [1]: > 10000 nM

SMILES: O=C(Nc1ccc(Nc2ncnc3sccc23)cc1)Nc1cccc(Br)c1
- IC50 [2]: > 10000 nM
- IC50 [3]: 1 nM
- IC50 [4]: > 10000 nM
- IC50 [5]: 2120 nM
- IC50 [6]: 4020 nM
- IC50 [7]: 1980 nM
- IC50 [8]: > 10000 nM
- IC50 [1]: > 10000 nM

SMILES: Fc1ccc(Oc2ncnc3ccccc23)cc1Cl
- IC50 [1]: 590 nM

SMILES: CCOC(=O)Nc1ccc(Oc2ncnc3cc(OC)c(OC)cc23)cc1C
- IC50 [1]: > 10000 nM

SMILES: CCOC(=O)Nc1ccc(Oc2ncnc3ccccc23)cc1C
- IC50 [9]: 710 nM
- IC50 [1]: > 10000 nM

SMILES: CCOC(=O)Nc1ccc(Oc2ncnc3sccc23)cc1C
- IC50 [1]: > 10000 nM

SMILES: O=C(Nc1ccc(Oc2ncnc3ccccc23)cc1)Nc1cccc(Br)c1
- IC50 [2]: > 10000 nM
- IC50 [3]: 14 nM
- IC50 [4]: > 10000 nM
- IC50 [5]: 320 nM
- IC50 [6]: 6220 nM
- IC50 [7]: 7 nM
- IC50 [8]: 650 nM
- IC50 [9]: 8 nM
- IC50 [1]: > 10000 nM

More lines, now with the values ahead:

- IC50 [9]: > 10000 nM
- IC50 [1]: 1330 nM
SMILES: Fc1ccc(Nc2ncnc3sc4c(c23)CCCC4)cc1Cl

- IC50 [9]: > 10000 nM
- IC50 [1]: > 10000 nM
SMILES: CCOC(=O)Nc1ccc(Nc2ncnc3sc4c(c23)CCCC4)cc1C

- IC50 [2]: > 10000 nM
- IC50 [3]: 6 nM
- IC50 [4]: 7640 nM
- IC50 [5]: 2820 nM
- IC50 [6]: > 10000 nM
- IC50 [7]: 420 nM
- IC50 [8]: 7150 nM
- IC50 [9]: 310 nM
- IC50 [1]: 3950 nM
SMILES: O=C(Nc1ccc(Nc2ncnc3sc4c(c23)CCCC4)cc1)Nc1cccc(Br)c1

- IC50 [9]: 3500 nM
- IC50 [1]: > 10000 nM
SMILES: Fc1ccc(Oc2ncnc3sc4c(c23)CCCC4)cc1Cl

- IC50 [1]: > 10000 nM
SMILES: COc1cc2ncnc(Oc3ccc(NC(=O)Nc4cccc(Br)c4)c(Cl)c3)c2cc1OC

- IC50 [2]: > 10000 nM
- IC50 [3]: 11 nM
- IC50 [4]: > 10000 nM
- IC50 [5]: 570 nM
- IC50 [6]: > 10000 nM
- IC50 [7]: 6 nM
- IC50 [8]: 1080 nM
- IC50 [9]: 18 nM
- IC50 [1]: > 10000 nM
SMILES: O=C(Nc1ccc(Oc2ncnc3sccc23)cc1)Nc1cccc(Br)c1

- IC50 [1]: > 10000 nM
SMILES: Cc1cc(Oc2ncnc3sccc23)ccc1NC(=O)Nc1cccc(Br)c1

- IC50 [1]: > 10000 nM
SMILES: O=C(Nc1cccc(Br)c1)Nc1ccc(Oc2ncnc3sccc23)cc1Cl

- IC50 [2]: > 10000 nM
- IC50 [3]: 17 nM
- IC50 [4]: 8460 nM
- IC50 [5]: 2300 nM
- IC50 [6]: 5840 nM
- IC50 [7]: 1020 nM
- IC50 [8]: 1700 nM
- IC50 [9]: 11 nM
- IC50 [1]: > 10000 nM
SMILES: O=C(Nc1ccc(Oc2ncnc3sc4c(c23)CCCC4)cc1)Nc1cccc(Br)c1

- IC50 [9]: 34 nM
- IC50 [1]: 3290 nM
SMILES: Cc1cc(Oc2ncnc3sc4c(c23)CCCC4)ccc1NC(=O)Nc1cccc(Br)c1

- IC50 [9]: 15 nM
- IC50 [1]: 1260 nM
SMILES: O=C(Nc1cccc(Br)c1)Nc1ccc(Oc2ncnc3sc4c(c23)CCCC4)cc1Cl
